# From ChEMBL document CHEMBL3868583, “6-Aryl substituted 4-(4-cyanomethyl) phenylamino quinazolines as a new class of isoform-selective PI3K-alpha inhibitors” (Eur J Med Chem, 2016)
# Legend:
# [1] = target: T1, Phosphatidylinositol 4,5-bisphosphate 3-kinase catalytic subunit alpha isoform (Homo sapiens, UniProt P42336); experiment: Inhibition of PI3Kalpha (unknown origin) using diC8 PIP2 as substrate at 0.5 uM after 80 mins by ADP-glo assay
# [2] = Cytotoxicity against human PC3 cells assessed as cell growth inhibition after 48 hrs by MTT assay; assay type: functional; conditions: PC-3, 48 h
# Summary of the method: (§1)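 MTT assay: 3 × 10^3 cells/well seeded, compounds added after 24 h at final […], 48 h exposure. MTT (2.5 mg/mL in PBS) added, formazan dissolved in DMSO, absorbance 570 nm. Viability as % of untreated; three independent experiments, mean ± SD.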
# [3] = Cytotoxicity against human HL60 cells assessed as cell growth inhibition after 48 hrs by MTT assay; assay type: functional; conditions: HL-60, 48 h; summary of the method: as §1
# [4] = Cytotoxicity against human MCF7 cells assessed as cell growth inhibition after 48 hrs by MTT assay; assay type: functional; conditions: MCF7, 48 h; summary of the method: as §1
# [5] = Cytotoxicity against human PANC1 cells assessed as cell growth inhibition after 48 hrs by MTT assay; assay type: functional; conditions: PANC-1, 48 h; summary of the method: as §1
# [6] = Cytotoxicity against human A375 cells assessed as cell growth inhibition after 48 hrs by MTT assay; assay type: functional; conditions: A-375, 48 h; summary of the method: as §1
# Homo sapiens [7] = species on record: Homo sapiens; experiment: Selectivity ratio of IC50 for PI3Kbeta (unknown origin) to IC50 for PI3Kalpha (unknown origin)
# Homo sapiens [8] = species on record: Homo sapiens; experiment: Selectivity ratio of IC50 for PI3Kdelta (unknown origin) to IC50 for PI3Kalpha (unknown origin)
# Homo sapiens [9] = species on record: Homo sapiens; experiment: Selectivity ratio of IC50 for PI3Kgamma (unknown origin) to IC50 for PI3Kalpha (unknown origin)
# [10] = target: T2, Phosphatidylinositol 4,5-bisphosphate 3-kinase catalytic subunit beta isoform (Homo sapiens, UniProt P42338); experiment: Inhibition of PI3Kbeta (unknown origin) using diC8 PIP2 as substrate after 60 mins by ADP-glo assay
# T2 sequence (P42338 whole entry, canonical isoform): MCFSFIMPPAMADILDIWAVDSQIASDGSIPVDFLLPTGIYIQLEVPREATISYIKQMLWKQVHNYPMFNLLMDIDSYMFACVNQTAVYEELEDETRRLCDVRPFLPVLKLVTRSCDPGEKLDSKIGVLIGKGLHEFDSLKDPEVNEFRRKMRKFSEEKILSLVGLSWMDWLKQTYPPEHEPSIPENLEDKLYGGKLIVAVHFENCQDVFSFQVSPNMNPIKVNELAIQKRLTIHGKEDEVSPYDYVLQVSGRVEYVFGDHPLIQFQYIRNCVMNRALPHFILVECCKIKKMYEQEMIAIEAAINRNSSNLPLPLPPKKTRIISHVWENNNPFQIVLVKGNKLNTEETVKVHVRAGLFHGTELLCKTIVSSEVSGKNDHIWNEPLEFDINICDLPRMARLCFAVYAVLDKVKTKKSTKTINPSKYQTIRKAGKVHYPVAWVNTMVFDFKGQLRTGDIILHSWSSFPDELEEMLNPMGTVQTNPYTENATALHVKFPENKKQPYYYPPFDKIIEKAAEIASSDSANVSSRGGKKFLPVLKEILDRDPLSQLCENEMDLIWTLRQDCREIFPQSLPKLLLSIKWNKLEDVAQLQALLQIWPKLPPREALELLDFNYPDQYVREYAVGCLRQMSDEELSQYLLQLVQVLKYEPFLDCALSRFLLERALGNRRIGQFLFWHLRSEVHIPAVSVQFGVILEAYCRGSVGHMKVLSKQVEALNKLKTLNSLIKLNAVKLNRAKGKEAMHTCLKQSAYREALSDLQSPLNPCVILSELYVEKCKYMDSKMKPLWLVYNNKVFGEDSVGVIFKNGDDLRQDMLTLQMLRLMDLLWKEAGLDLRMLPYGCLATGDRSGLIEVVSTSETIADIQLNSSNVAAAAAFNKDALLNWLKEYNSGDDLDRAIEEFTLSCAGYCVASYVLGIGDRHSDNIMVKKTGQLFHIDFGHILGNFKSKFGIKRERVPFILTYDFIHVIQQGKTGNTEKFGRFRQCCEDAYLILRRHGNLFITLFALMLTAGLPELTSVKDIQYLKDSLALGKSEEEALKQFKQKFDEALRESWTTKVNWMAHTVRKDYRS
# [11] = target: T3, Phosphatidylinositol 4,5-bisphosphate 3-kinase catalytic subunit delta isoform (Homo sapiens, UniProt O00329); experiment: Inhibition of PI3Kdelta (unknown origin) using diC8 PIP2 as substrate after 120 mins by ADP-glo assay
# T3 sequence (O00329 whole entry): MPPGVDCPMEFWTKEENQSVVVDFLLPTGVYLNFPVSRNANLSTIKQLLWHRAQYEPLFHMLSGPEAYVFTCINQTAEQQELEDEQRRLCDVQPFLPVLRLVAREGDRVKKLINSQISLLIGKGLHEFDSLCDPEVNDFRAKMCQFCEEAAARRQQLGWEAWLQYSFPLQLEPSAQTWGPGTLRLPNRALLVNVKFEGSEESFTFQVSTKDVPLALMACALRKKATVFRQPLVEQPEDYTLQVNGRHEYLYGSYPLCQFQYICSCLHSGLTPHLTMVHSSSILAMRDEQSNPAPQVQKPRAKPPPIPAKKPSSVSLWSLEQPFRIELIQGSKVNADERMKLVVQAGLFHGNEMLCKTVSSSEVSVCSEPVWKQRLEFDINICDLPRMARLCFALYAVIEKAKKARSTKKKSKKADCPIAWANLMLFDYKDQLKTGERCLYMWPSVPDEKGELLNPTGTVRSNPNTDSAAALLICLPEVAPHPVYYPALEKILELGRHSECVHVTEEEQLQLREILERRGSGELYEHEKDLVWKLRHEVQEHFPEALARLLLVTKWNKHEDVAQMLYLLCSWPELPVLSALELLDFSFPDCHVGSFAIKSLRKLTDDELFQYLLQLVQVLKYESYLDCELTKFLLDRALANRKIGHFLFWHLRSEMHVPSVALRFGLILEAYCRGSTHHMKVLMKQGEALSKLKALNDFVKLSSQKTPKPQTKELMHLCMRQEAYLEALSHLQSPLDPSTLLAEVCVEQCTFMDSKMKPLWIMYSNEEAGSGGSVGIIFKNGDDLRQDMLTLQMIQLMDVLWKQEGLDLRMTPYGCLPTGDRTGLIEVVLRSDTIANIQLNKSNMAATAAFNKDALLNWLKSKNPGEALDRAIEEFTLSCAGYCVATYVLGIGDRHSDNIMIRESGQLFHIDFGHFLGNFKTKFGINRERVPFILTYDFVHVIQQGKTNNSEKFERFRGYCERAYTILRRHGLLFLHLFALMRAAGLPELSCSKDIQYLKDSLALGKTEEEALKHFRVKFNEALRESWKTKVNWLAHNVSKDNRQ
# Summary of the method: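 Delta isoform reacted 120 min in glycine-NaOH pH 8.5 buffer (50 mM KCl, 2.5 mM MgCl2, 1 mM DTT, 0.05% CHAPS) with 0.01 mM ATP and 0.05 mM diC8 PIP2; ADP formed detected by ADP-Glo (40 min) plus detection buffer (40 min) luminescence. Dundee profiling centre.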
# [12] = target: T1, Phosphatidylinositol 4,5-bisphosphate 3-kinase catalytic subunit alpha isoform; experiment: Inhibition of PI3Kalpha (unknown origin) using diC8 PIP2 as substrate after 80 mins by ADP-glo assay
# [13] = target: T4, Phosphatidylinositol 4,5-bisphosphate 3-kinase catalytic subunit gamma isoform (Homo sapiens, UniProt P48736); experiment: Inhibition of PI3Kgamma (unknown origin) using diC8 PIP2 as substrate after 75 mins by ADP-glo assay
# T4 sequence (P48736 whole entry, canonical isoform): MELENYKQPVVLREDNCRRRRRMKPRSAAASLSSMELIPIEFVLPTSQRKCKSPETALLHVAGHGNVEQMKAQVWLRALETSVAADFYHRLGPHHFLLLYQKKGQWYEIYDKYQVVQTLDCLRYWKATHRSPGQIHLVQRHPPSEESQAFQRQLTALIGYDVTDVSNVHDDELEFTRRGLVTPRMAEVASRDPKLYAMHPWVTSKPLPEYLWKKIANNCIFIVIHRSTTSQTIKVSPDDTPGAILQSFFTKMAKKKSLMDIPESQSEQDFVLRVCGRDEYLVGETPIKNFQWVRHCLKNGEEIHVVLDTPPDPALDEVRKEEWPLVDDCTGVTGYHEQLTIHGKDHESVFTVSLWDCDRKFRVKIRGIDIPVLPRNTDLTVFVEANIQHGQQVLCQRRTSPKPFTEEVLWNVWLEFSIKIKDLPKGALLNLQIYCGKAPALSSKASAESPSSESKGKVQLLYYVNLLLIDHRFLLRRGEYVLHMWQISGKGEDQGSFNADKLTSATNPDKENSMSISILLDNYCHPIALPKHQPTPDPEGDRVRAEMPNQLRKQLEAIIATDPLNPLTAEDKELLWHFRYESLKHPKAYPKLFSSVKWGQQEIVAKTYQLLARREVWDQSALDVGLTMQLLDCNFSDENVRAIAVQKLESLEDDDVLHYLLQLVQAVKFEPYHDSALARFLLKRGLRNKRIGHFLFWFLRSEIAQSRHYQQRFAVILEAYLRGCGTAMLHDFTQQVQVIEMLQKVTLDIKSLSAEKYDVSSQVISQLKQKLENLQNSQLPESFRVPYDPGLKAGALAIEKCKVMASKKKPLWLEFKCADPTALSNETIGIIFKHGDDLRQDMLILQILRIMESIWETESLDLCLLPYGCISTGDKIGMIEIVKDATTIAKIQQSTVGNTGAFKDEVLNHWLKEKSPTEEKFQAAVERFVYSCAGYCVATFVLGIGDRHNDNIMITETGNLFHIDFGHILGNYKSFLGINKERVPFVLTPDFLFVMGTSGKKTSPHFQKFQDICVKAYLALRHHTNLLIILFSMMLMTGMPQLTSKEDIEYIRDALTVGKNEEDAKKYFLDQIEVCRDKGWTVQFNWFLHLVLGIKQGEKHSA
# [14] = target: T3, Phosphatidylinositol 4,5-bisphosphate 3-kinase catalytic subunit delta isoform; experiment: Inhibition of PI3Kdelta (unknown origin)
# Summary of the method: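 Substrate was 0.05 mM diC8 PIP2 with 0.01 mM ATP, and the kinase reaction ran 120 min. ADP produced was read by ADP-Glo luminescence: 40 min with ADP-Glo reagent, then 40 min with detection buffer.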
# [15] = target: T1, Phosphatidylinositol 4,5-bisphosphate 3-kinase catalytic subunit alpha isoform; experiment: Inhibition of PI3Kalpha (unknown origin)
# Summary of the method: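 Run by a kinase profiling service. Reaction 80 min. ADP-Glo reagent added for 40 min, then kinase detection buffer for 40 min. Luminescence read.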
# [16] = target: T2, Phosphatidylinositol 4,5-bisphosphate 3-kinase catalytic subunit beta isoform; experiment: Inhibition of PI3Kbeta (unknown origin)
# [17] = target: T4, Phosphatidylinositol 4,5-bisphosphate 3-kinase catalytic subunit gamma isoform
# [18] = Thermodynamic equilibrium solubility of compound in simulated gastric fluid up to 300 ug after 4 hrs by UV absorbance method; assay type: ADME; conditions: read-out: Therm_solubility
# Summary of the method: (§2)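 Methanol stock evaporated in wells to give 1–300 µg solid; 200 µl medium (water, PBS, SGF or SIF) added, shaken 300 rpm 4 h at 25 ± 1 °C, equilibrated overnight, centrifuged; supernatant UV absorbance at λmax; saturation point from concentration–absorbance curve; triplicate.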
# [19] = Thermodynamic equilibrium solubility of compound in water up to 300 ug after 4 hrs by UV absorbance method; assay type: physicochemical; conditions: read-out: Therm_solubility; summary of the method: as §2
# [20] = Thermodynamic equilibrium solubility of compound in PBS up to 300 ug after 4 hrs by UV absorbance method; assay type: physicochemical; conditions: read-out: Therm_solubility; summary of the method: as §2
# [21] = Thermodynamic equilibrium solubility of compound in simulated intestinal fluid up to 300 ug after 4 hrs by UV absorbance method; assay type: ADME; conditions: read-out: Therm_solubility; summary of the method: as §2
# T1 sequence (P42336 whole entry, canonical isoform): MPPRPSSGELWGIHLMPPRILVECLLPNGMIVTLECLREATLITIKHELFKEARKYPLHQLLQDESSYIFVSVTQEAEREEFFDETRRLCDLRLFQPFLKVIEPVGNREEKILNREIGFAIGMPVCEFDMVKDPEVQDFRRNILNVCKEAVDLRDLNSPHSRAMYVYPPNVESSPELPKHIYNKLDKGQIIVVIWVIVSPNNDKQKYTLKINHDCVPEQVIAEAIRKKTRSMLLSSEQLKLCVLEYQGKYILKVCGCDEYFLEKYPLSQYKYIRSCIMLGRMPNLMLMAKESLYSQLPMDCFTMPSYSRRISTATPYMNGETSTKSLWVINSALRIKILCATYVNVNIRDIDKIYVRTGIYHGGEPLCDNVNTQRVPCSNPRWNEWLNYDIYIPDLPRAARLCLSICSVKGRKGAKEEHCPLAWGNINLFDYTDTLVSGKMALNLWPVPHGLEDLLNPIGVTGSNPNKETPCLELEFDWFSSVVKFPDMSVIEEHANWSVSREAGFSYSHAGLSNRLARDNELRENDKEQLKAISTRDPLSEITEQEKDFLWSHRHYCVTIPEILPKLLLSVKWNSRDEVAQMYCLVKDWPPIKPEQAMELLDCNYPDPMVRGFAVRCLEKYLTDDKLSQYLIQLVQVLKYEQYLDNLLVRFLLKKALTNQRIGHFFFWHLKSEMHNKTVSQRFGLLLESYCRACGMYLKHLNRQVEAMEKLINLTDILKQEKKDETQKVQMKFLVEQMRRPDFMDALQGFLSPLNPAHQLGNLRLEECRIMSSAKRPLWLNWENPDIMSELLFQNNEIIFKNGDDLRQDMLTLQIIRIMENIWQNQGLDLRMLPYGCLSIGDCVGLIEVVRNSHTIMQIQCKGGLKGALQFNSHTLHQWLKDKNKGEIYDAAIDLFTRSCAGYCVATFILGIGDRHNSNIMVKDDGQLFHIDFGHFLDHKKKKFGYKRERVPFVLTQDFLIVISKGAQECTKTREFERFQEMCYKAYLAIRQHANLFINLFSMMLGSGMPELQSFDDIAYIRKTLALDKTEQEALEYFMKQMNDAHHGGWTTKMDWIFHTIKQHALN
inhibition [1] [%],Ratio IC50 (Homo sapiens [7]),Ratio IC50 (Homo sapiens [8]),SMILES,GI50 [2] [µM],GI50 [3] [µM],GI50 [4] [µM],GI50 [5] [µM],GI50 [6] [µM],also measured
20.3,,,N#CCc1ccc(Nc2ncnc3ccc(-c4ccc(-c5ccccc5)cc4F)cc23)cc1,14,16,13,33,32,
36.4,1,1,C=Cc1ccc(-c2ccc3ncnc(Nc4ccc(CC#N)cc4)c3c2)cc1,34,16,11,32,27,
,,,N#CCc1ccc(Nc2ncnc3ccc(-c4cccc5c4sc4ccccc45)cc23)cc1,18,31,34,33,34,
44,> 37,> 37,CC(=O)c1ccc(-c2ccc3ncnc(Nc4ccc(CC#N)cc4)c3c2)cc1,24,28,45,13,32,Ratio IC50 (Homo sapiens [9]): 0.5
,,,N#CCc1ccc(Nc2ncnc3ccc(-c4ccc(-c5ccccc5)cc4)cc23)cc1,10,16,29,30,13,
4.1,,,Cc1ccccc1-c1ccc2ncnc(Nc3ccc(CC#N)cc3)c2c1,38,36,> 100,68,32,
17,,,N#CCc1ccc(Nc2ncnc3ccc(-c4ccc(F)cc4F)cc23)cc1,28,7,10,21,9,
48.6,> 31.1,> 31.1,N#CCc1ccc(Nc2ncnc3ccc(-c4ccc5c(c4)OCO5)cc23)cc1,7,27,34,33,24,Ratio IC50 (Homo sapiens [9]): 0.6
8.2,,,N#CCc1ccc(Nc2ncnc3ccc(-c4ccc5ccccc5c4)cc23)cc1,22,25,16,48,31,
1.3,,,N#CCc1ccc(Nc2ncnc3ccc(-c4ccccc4C=O)cc23)cc1,21,42,91,90,39,
11,,,N#CCc1ccc(Nc2ncnc3ccc(-c4ccc(OCc5ccc(F)cc5)cc4)cc23)cc1,13,14,12,13,16,
,,,N#CCc1ccc(Nc2ncnc3ccc(-c4cnc5ccccc5c4)cc23)cc1,23,44,32,90,89,
,,,CCOc1ccc(-c2ccc(-c3ccc4ncnc(Nc5ccc(CC#N)cc5)c4c3)cc2)cc1,17,16,26,33,30,
45.6,> 14.2,> 14.2,N#CCc1ccc(Nc2ncnc3ccc(-c4ccncc4)cc23)cc1,76,32,32,39,35,Ratio IC50 (Homo sapiens [9]): 0.5
36.8,> 21,> 21,N#CCc1ccc(Nc2ncnc3ccc(-c4ccccc4)cc23)cc1,26,23,14,38,38,IC50 [10]: > 10 µM; IC50 [11]: > 10 µM; Ratio IC50 (Homo sapiens [9]): 14.6; IC50 [12]: 0.475 µM; IC50 [13]: 6.95 µM
33,> 29.2,> 29.2,N#CCc1ccc(Nc2ncnc3ccc(-c4ccc5c(c4)OCCO5)cc23)cc1,34,21,34,32,27,Ratio IC50 (Homo sapiens [9]): 4
,,,Nc1nc2cc(-c3ccc4ncc(C(=O)N5CCOCC5)n4c3)ccc2o1 [SERABELISIB],,,,,,IC50 [14]: 13.9 µM; IC50 [15]: 0.015 µM; IC50 [16]: 4.5 µM; IC50 [17]: 1.9 µM
16.4,,,CC(=O)Nc1cccc(-c2ccc3ncnc(Nc4ccc(CC#N)cc4)c3c2)c1,27,32,23,40,24,
1.5,,,N#CCc1ccc(Nc2ncnc3ccc(-c4cccc5c4oc4ccccc45)cc23)cc1,16,12,27,31,36,
,,,COc1cc2ncnc(Nc3ccc(CC#N)cc3)c2cc1OC,34,47,40,55,19,IC50 [10]: 19 µM; IC50 [11]: 55 µM; IC50 [12]: 47 µM; IC50 [13]: 40 µM
29.8,,,N#CCc1ccc(Nc2ncnc3ccc(-c4cc5ccccc5o4)cc23)cc1,8,17,9,28,10,
69.9,5.8,2.3,N#CCc1ccc(Nc2ncnc3ccc(-c4cccc(O)c4)cc23)cc1,37,24,15,36,28,solubility thermodynamic at 4 h [18]: 125 µg/mL; solubility thermodynamic at 4 h [19]: 5 µg/mL; solubility thermodynamic at 4 h [20]: 5 µg/mL; solubility thermodynamic at 4 h [21]: 5 µg/mL; Ratio IC50 (Homo sapiens [9]): 16
2.7,,,N#CCc1ccc(Nc2ncnc3ccc(-c4cc5ccccc5s4)cc23)cc1,13,14,8,24,14,
38.1,> 22.2,> 22.2,N#CCc1ccc(Nc2ncnc3ccc(-c4cccc([N+](=O)[O-])c4)cc23)cc1,29,15,12,7,23,Ratio IC50 (Homo sapiens [9]): 1.9
